According to ChEMBL document CHEMBL4808198, “Synthesis, bioevaluation and docking studies of new imidamide derivatives as nitric oxide synthase inhibitors” (Bioorg Med Chem, 2021):
pIC50: −log10 of the molar value.

Experiments:
[1] = biological target: T1, Nitric oxide synthase 1 (Homo sapiens, UniProt P29475); experiment: Inhibition of human recombinant nNOS expressed in Escherichia coli assessed as reduction in L-[3H]-citrulline level using L-[3H]-arginine as substrate at 1 mM incubated for 30 mins by liquid scintillation method relative to control
[2] = biological target: T2, Nitric oxide synthase, inducible (Homo sapiens, UniProt P35228); experiment: Inhibition of N-terminal His-tagged human recombinant iNOS expressed in Escherichia coli assessed as reduction in L-[3H]-citrulline level using L-[3H]-arginine as substrate at 1 mM incubated for 30 mins by liquid scintillation method relative to control
[3] = biological target: T3, Nitric oxide synthase 3 (Rattus norvegicus, UniProt Q62600); experiment: Inhibition of eNOS in Wistar rat endothelium-intact thoracic aortic rings assessed as inhibition of acetylcholine-evoked relaxation at 100 uM pretreated with compound for 30 mins followed by norepinephrine addition and later incubated with acetylcholine; assay type: tissue-based, Thoracic aorta; details: 0.5 h
T3 sequence (Q62600 whole entry): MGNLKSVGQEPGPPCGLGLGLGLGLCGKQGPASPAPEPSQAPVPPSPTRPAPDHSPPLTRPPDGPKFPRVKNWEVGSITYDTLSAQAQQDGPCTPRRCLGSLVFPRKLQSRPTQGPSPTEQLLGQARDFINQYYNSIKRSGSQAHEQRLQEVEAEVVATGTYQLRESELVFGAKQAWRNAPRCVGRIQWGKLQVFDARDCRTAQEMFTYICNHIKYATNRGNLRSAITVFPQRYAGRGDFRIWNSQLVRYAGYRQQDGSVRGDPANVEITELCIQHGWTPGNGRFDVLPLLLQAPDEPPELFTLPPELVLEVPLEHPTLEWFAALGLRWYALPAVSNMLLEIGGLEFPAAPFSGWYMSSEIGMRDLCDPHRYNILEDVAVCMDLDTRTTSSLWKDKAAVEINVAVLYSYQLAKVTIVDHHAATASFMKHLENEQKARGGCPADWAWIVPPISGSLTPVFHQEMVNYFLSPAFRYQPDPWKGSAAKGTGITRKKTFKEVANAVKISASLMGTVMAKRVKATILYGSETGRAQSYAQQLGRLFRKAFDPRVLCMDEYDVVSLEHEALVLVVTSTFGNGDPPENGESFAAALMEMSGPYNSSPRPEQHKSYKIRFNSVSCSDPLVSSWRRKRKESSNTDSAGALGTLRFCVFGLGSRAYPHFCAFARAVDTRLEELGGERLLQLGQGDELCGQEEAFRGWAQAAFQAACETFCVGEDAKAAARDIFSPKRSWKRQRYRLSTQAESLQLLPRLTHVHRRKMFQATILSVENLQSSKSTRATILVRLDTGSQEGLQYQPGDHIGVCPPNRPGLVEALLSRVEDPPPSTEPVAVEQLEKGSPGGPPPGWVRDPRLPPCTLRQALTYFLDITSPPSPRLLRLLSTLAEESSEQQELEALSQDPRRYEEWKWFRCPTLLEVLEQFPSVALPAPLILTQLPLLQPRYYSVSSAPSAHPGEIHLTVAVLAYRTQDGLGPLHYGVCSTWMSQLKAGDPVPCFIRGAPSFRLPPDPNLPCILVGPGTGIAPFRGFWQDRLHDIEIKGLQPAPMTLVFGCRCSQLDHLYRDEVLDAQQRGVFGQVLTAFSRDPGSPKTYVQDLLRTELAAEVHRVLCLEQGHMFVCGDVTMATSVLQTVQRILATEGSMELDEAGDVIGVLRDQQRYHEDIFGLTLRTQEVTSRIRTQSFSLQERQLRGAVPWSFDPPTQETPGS
Method in brief: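 Descending thoracic aortic rings with endothelium were held in Krebs solution at 37 °C, gassed with 95% O2/5% CO2, at 2 g resting tension, with isometric force recorded. Rings were incubated 30 min with test agent or DMSO vehicle (1/10⁶), then contracted with 1 µM norepinephrine. At plateau, acetylcholine was added cumulatively. Relaxation is given as % of norepinephrine contraction; n = rings from different rats; two-way ANOVA with Dunnett.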

[4] = biological target: T2, Nitric oxide synthase, inducible; experiment: Inhibition of N-terminal His-tagged human recombinant iNOS expressed in Escherichia coli assessed as reduction in L-[3H]-citrulline level using L-[3H]-arginine as substrate incubated for 30 min by scintillation counting
[5] = test system: HUVEC; experiment: Cytotoxicity against HUVEC assessed as reduction in cell viability at 10 to 100 uM measured after 30 mins by MTT assay; assay type: cell-based; details: human, 0.5 h, 500 µM, in the assay text read “10 to 500 uM” for “10 to 100 uM”
Method in brief: (§1)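 HUVECs seeded at 1x10⁴ cells/well, grown 24 h at 37 °C, switched to serum-free medium for at least 2 h, then exposed to serial dilutions (10 - 500 µM) for 30 min. MTT added for 3 h at 37 °C, formazan dissolved in DMSO, absorbance read at 570 nm minus 630 nm background. Viability given as % of untreated cells. At least three independent runs in triplicate.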

[6] = Cytotoxicity against HUVEC assessed as reduction in cell viability at 500 uM measured after 30 mins by MTT assay relative to control; assay type: cell-based; details: human, HUVEC cells, read-out: INH; method in brief: as §1
[7] = biological target: T3, Nitric oxide synthase 3; experiment: Inhibition of eNOS in Wistar rat endothelium-intact thoracic aortic rings assessed as inhibition of acetylcholine-evoked relaxation at 20 uM pretreated with compound for 30 mins followed by norepinephrine addition and later incubated with acetylcholine; assay type: tissue-based, Thoracic aorta; details: 0.5 h
Method in brief: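 Rat descending thoracic aortic rings with endothelium, in Krebs at 37 °C gassed with 95% O₂/5% CO₂, 2 g resting tension, isometric recording. Incubated 30 min with compound (20 µM), L-NAME (100 µM) or DMSO vehicle (1/10⁶), contracted with 1 µM norepinephrine, then cumulative acetylcholine. Relaxation given as % of norepinephrine contraction. Two-way ANOVA with Dunnett's test.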

[8] = biological target: T1, Nitric oxide synthase 1; experiment: Inhibition of human recombinant nNOS expressed in Escherichia coli assessed as reduction in L-[3H]-citrulline level using L-[3H]-arginine as substrate incubated for 30 min by scintillation counting

T1 sequence (P29475 whole entry): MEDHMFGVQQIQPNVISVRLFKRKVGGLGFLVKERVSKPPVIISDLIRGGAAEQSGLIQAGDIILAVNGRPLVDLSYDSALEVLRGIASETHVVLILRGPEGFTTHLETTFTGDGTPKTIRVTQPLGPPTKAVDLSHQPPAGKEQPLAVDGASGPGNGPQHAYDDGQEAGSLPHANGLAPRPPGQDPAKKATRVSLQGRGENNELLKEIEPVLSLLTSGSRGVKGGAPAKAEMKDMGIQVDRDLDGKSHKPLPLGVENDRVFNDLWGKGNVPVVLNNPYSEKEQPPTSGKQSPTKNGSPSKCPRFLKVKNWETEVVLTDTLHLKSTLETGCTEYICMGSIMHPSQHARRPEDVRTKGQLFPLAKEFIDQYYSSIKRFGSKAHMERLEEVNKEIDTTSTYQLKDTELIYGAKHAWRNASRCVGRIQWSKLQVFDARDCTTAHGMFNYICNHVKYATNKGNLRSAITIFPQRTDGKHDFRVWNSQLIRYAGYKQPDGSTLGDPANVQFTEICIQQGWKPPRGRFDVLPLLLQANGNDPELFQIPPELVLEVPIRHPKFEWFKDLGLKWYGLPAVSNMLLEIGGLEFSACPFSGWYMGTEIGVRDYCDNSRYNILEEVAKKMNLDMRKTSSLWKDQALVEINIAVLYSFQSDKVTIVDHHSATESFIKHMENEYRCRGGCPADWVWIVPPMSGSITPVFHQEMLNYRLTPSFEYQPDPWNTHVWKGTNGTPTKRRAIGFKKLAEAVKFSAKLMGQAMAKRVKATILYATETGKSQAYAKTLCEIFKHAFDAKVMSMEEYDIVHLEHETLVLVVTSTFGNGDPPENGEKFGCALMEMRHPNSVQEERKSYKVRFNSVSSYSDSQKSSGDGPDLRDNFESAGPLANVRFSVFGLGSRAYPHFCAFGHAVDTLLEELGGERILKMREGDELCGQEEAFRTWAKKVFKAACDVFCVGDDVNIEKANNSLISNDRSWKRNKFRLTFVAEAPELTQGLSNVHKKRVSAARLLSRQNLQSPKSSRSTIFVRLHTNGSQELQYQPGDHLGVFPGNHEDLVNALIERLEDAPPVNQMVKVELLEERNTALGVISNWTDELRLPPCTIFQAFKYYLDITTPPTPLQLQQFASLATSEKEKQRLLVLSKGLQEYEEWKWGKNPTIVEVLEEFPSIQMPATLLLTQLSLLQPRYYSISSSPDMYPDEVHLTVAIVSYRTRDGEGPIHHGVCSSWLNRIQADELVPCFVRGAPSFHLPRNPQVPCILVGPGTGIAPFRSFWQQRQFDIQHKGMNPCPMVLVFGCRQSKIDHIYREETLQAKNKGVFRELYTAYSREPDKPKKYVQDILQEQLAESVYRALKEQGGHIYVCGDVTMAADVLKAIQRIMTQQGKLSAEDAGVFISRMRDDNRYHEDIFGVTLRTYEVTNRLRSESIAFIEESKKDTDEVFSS
T2 sequence (P35228 whole entry): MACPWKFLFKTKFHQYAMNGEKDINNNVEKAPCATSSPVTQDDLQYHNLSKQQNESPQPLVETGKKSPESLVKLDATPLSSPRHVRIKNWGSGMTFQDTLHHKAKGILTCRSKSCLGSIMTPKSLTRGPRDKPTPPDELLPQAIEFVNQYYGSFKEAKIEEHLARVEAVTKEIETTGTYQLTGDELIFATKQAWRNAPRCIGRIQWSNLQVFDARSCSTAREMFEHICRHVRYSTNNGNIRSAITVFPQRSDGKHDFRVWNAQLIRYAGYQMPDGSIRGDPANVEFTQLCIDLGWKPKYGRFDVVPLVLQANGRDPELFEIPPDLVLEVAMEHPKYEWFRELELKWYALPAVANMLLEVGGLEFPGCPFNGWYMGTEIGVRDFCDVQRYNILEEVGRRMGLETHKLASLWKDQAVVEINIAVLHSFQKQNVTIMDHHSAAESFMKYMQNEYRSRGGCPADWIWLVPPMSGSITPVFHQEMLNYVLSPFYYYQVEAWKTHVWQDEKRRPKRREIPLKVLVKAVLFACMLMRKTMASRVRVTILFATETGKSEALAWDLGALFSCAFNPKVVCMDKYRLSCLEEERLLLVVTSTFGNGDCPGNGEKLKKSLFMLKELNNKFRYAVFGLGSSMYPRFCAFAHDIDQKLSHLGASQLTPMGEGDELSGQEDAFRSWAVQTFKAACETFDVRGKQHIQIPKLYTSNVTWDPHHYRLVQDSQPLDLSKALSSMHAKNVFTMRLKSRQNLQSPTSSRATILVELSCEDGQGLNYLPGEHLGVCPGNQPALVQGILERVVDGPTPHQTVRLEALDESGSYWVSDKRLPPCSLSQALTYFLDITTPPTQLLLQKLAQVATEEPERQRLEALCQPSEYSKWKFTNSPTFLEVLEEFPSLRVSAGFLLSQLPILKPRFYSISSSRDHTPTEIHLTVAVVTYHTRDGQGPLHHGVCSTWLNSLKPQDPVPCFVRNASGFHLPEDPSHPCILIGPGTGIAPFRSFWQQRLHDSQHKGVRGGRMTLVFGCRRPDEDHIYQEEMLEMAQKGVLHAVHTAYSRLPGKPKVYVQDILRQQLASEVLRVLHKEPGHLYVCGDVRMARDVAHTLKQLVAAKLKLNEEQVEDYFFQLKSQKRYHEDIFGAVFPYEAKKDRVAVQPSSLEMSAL

Row | SMILES | inhibition [1] [%] | inhibition [2] [%] | pIC50 [4] | inhibition (INH) [7] | pIC50 [8] | inhibition (INH) [3] | Activity [5] | cytotoxicity at 0.5 h, 500 µM [6] [%]
1 | CC(=N)NCCC(O)c1ccccc1N (stereo not given) | 28.3 | 16.2 | – | – | – | – | – | –
2 | N=C(NCCC(O)c1ccccc1N)c1ccc(C(F)(F)F)cc1 (stereo not given) | 36.5 | 60.5 | – | – | – | – | – | –
3 | COc1ccc(N)c(C(=O)CCNC(=N)c2ccc(Cl)cc2)c1 | 86.4 | 75.1 | – | – | – | – | – | –
4 | COC(=O)[C@@H](N)CCCNC(=N)N[N+](=O)[O-] [L-NAME] | – | – | – | – | – | Active | – | –
5 | COc1ccc(N)c(C(O)CCNC(C)=N)c1 (stereo not given) | 19 | 57.4 | – | – | – | – | – | –
6 | COc1ccc(N)c(C(O)CCNC(=N)c2ccccc2)c1 (stereo not given) | 7.18 | 95.9 | 4.65 | – | < 3.00 | – | Non-Toxic | 20
7 | N=C(NCCC(=O)c1ccccc1N)c1ccc(Cl)cc1 | 37.4 | 33.4 | – | – | – | – | – | –
8 | N=C(NCCC(=O)c1ccccc1N)c1ccc(C(F)(F)F)cc1 | 56 | 68.6 | – | – | – | – | – | –
9 | COc1ccc(N)c(C(O)CCNC(=N)c2ccc(Cl)cc2)c1 (stereo not given) | 58.5 | 81 | – | – | – | – | – | –
10 | COc1ccc(N)c(C(=O)CCNC(C)=N)c1 | 89.2 | 97.6 | 4.22 | – | 3.65 | – | – | –
11 | CC(=N)NCCC(O)c1cc(Cl)ccc1N (stereo not given) | 66.1 | 49.1 | – | – | – | – | – | –
12 | N=C(NCCC(O)c1ccccc1N)c1ccc(Cl)cc1 (stereo not given) | 31.6 | 73.2 | – | – | – | – | – | –
13 | CC(=N)NCCC(=O)c1ccccc1N | 88.8 | 22.2 | < 3.00 | – | 3.49 | – | – | –
14 | COc1ccc(N)c(C(=O)CCNC(=N)c2ccccc2)c1 | 85.9 | 94.7 | 4.34 | – | 3.71 | – | Non-Toxic | 20

Further lines, with some results ahead:

Row | inhibition [1] [%] | inhibition [2] [%] | pIC50 [4] | inhibition (INH) [7] | pIC50 [8] | SMILES | inhibition (INH) [3] | Activity [5] | cytotoxicity at 0.5 h, 500 µM [6] [%]
15 | 66.5 | 35.6 | – | – | – | N=C(NCCC(=O)c1ccccc1N)c1ccccc1 | – | – | –
16 | 12.5 | 99.6 | 4.70 | Not Active | < 3.00 | COc1ccc(N)c(C(O)CCNC(=N)c2ccc(C(F)(F)F)cc2)c1 (stereo not given) | – | Non-Toxic | 20
17 | 19.9 | 99.1 | 4.59 | – | < 3.00 | CC(=N)NCCC(=O)c1cc(Cl)ccc1N | – | Non-Toxic | 20
18 | – | – | 3.74 | – | 3.89 | CNC(=S)NCCC(O)c1cc(OC)ccc1N (stereo not given) | – | – | –
19 | 23.2 | 64.1 | – | – | – | N=C(NCCC(O)c1ccccc1N)c1ccccc1 (stereo not given) | – | – | –
20 | – | – | 4.00 | – | < 3.00 | CCNC(=O)NCCC(=O)c1cc(Cl)ccc1N | – | – | –
